Test results as given in ChEMBL document CHEMBL4616691 (ACS Med Chem Lett, 2020).
In brackets after ≈: the same amount, converted by molar mass. Activity calls are given as the source filed them. No cut-off for these calls is given here.

Tests used:
[1] = Thermodynamic solubility in 0.001N HCl by HPLC analysis; type: physicochemical; settings: for solubility thermodynamic: 0.001N HCl, read-out: Therm_solubility
In short: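 Thermodynamic solubility measured in 0.001 N HCl (pH 3), chosen to resemble acidic gastric fluid. Dissolved compound quantified by HPLC and reported in […].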

[2] = target: T1, NPC intracellular cholesterol transporter 1 (Homo sapiens) (UniProt O15118); test: Inhibition of NPC1 in HUVEC cells assessed as accumulation of cholesterol in perinuclear structure at 0.2 uM incubated for 24 hrs by filipin staining based confocal microscopy analysis; type: cell-based
T1 sequence (whole entry): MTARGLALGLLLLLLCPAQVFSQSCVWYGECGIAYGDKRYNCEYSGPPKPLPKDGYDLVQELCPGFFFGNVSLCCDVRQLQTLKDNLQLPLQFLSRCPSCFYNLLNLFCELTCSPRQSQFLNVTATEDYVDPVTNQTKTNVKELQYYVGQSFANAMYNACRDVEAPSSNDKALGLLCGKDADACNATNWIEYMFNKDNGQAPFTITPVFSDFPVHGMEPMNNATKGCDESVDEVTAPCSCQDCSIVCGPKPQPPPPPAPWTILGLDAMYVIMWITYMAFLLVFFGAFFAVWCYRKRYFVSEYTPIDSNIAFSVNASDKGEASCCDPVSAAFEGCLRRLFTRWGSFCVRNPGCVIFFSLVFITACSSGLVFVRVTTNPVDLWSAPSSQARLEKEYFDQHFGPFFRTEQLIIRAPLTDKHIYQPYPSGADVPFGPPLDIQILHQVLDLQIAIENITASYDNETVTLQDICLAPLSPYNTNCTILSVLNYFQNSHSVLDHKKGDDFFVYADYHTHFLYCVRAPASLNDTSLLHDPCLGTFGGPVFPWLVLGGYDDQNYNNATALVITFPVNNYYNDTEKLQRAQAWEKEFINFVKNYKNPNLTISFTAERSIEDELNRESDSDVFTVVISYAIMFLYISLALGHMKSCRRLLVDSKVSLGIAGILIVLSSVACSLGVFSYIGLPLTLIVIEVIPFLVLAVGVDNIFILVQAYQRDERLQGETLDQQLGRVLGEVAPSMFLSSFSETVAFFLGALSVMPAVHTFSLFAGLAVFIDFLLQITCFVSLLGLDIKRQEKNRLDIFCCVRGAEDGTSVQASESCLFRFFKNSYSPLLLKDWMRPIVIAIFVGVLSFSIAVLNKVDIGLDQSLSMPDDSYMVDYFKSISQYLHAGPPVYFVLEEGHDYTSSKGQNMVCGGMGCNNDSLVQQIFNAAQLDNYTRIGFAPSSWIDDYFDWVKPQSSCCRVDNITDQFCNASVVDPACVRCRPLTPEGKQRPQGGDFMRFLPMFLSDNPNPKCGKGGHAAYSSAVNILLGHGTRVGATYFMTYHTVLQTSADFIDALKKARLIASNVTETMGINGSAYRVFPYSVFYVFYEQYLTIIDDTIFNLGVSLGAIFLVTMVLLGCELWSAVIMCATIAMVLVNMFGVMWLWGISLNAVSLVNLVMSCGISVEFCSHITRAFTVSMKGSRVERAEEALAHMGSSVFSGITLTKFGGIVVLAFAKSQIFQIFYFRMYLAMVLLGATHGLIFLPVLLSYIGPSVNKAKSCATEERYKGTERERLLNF
In short: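 Primary HUVECs incubated 24 h with 0.2 μM compound or DMSO. Intracellular cholesterol stained with filipin and imaged by confocal fluorescence microscopy, 25x objective.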

HUVEC [3] = test: Effect on VEGFR2 localization in human HUVEC cells assessed as accumulation of VEGFR2 in perinuclear region at 2 uM by DAPI staining based confocal micrscopy; type: functional, cell-based
In short: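 HUVECs treated with DMSO or 2 μM compound. Cells immunostained for VEGFR2 (green) and Golgi marker GM130 (red), nuclei counterstained with DAPI. Imaged by confocal microscopy, scoring perinuclear VEGFR2 and its colocalization with GM130.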

[4] = Inhibition of NPC1/VDAC1 in HUVEC cells assessed as reduction in cell proliferation pretreated for 24 hrs followed by [3H]thymidine incorporation by scintillation counter method; type: cell-based; settings: Homo sapiens
In short: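 HUVEC proliferation read by [³H]-thymidine incorporation, giving IC50. Mean ± SD of three independent experiments, each run in triplicate.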

Cytochrome P450 3A4 = Cytochrome P450 3A4 (Homo sapiens, UniProt P08684); test: Inhibition of CYP3A4 (unknown origin); type: ADME
HUVEC [5] = test: Inhibition of NPC1/VDAC1 in HUVEC cells assessed as inhibition of tube formation at 3 uM measured after 24 hrs by Calcein-AM staining based fluorescence microscopy analysis relative to control; type: cell-based; settings: Homo sapiens
In short: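 HUVECs seeded on Matrigel-coated wells and treated with DMSO or 3 μM compound for 24 h. Networks stained with Calcein-AM and imaged by fluorescence microscopy. Total tube length quantified from the images against DMSO control. Mean ± SD of three independent experiments.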

[6] = target: AMP-activated protein kinase, AMPK (Homo sapiens) (UniProt P54646+O43741+P54619+Q9UGJ0+Q9Y478+Q13131+Q9UGI9); test: Activation of AMPK in HUVEC cells assessed as phosphorylation of acetyl CoA carboxylase measured after 24 hrs by Western blot analysis; type: cell-based
In short: (§1)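 HUVECs exposed to test compound at 0.05, 0.25, 0.5, 1 or 2 μM, or DMSO vehicle, for 24 h. Lysates probed by western blot for VEGFR2, phospho- and total ACC, phospho- and total S6K, with β-actin as loading reference.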

[7] = target: Serine/threonine-protein kinase mTOR (Homo sapiens) (UniProt P42345); test: Inhibition of mTOR in HUVEC cells assessed as reduction in phosphorylation of p70S6K measured after 24 hrs by Western blot analysis; type: cell-based; in short: as §1
[8] = target: Vascular endothelial growth factor receptor 2 (Homo sapiens) (UniProt P35968); test: Inhibition of VEGFR2 glycosylation in HUVEC cells assessed as disappearance of VEGFR2 at 0.5 to 2 uM measured after 24 hrs by Western blot analysis; type: cell-based; in short: as §1
Chain of Vascular endothelial growth factor receptor 2 (Homo sapiens) (P35968 whole entry): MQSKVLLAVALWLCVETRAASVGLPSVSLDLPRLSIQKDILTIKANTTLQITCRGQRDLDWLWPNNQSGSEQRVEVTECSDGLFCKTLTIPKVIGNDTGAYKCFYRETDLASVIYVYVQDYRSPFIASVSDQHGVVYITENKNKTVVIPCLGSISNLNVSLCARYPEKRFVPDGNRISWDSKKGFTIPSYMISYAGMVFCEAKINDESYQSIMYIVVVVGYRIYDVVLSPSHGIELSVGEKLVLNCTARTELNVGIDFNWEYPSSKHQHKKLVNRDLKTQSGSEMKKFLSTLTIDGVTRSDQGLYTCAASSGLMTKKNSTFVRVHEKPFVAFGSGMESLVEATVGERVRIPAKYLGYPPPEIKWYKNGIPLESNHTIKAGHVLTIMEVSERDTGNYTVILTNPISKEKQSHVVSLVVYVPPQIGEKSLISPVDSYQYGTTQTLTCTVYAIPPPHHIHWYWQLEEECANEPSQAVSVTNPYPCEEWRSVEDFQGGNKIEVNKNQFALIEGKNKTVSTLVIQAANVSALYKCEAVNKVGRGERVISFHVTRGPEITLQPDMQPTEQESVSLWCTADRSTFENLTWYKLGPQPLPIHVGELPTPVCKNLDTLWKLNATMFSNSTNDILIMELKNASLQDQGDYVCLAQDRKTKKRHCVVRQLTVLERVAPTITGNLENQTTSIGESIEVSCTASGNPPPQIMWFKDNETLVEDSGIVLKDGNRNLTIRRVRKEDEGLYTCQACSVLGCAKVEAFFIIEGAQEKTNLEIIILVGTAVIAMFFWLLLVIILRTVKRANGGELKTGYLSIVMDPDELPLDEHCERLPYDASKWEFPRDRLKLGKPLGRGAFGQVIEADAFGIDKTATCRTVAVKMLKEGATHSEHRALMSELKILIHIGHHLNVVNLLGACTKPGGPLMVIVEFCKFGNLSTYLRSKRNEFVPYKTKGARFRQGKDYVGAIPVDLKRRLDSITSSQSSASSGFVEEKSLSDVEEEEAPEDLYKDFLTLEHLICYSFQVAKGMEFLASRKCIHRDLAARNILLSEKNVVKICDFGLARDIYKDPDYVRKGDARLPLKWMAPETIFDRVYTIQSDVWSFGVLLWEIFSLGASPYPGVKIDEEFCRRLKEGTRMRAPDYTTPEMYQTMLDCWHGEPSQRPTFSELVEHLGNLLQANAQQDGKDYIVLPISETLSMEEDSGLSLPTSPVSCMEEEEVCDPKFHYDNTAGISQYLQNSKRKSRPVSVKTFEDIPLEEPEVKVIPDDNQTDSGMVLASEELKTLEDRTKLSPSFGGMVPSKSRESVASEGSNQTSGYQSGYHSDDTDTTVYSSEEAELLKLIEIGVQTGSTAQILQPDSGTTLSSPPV

Chain of Cytochrome P450 3A4 (P08684 whole entry): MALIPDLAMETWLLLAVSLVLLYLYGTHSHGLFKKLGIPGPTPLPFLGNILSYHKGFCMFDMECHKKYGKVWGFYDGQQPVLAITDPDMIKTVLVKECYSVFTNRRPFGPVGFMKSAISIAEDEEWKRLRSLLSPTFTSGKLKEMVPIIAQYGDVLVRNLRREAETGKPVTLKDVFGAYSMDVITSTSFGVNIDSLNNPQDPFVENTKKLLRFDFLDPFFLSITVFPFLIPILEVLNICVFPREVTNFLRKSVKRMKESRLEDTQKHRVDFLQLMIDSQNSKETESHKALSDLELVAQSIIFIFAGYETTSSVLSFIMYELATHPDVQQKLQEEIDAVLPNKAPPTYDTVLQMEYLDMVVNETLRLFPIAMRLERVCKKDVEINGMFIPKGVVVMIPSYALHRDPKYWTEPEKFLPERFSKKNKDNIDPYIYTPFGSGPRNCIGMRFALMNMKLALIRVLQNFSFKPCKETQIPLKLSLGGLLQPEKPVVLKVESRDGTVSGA

| SMILES | solubility thermodynamic [1] | IC50 [4] | also measured |
| --- | --- | --- | --- |
| CCC(C)n1ncn(-c2ccc(N3CCN(c4ccc(OCC5COC(Cn6cncn6)(c6ccc(Cl)cc6Cl)O5)cc4)CC3)cc2)c1=O (configuration not stated) [ITRACONAZOLE] | – | – | Therm_solubility ([1]; buffer): 0.0101 µg/mL; inhibition [2]: Active; Activity (HUVEC [3]): Active |
| CCC(C)n1ncn(-c2ccc(N3CCN(c4ccc(OC[C@@H]5CO[C@@](Cn6cncn6)(c6ccc(Cl)cc6Cl)O5)cc4)CC3)c(F)c2)c1=O (some centres not stated) | 0.0291 µg/mL (≈ 0.0402 µM) | 128 nM | – |
| CCC(C)n1ncn(-c2ccc(N3CCN(c4ccc(OC[C@@H]5CO[C@@](Cn6cncn6)(c6ccc(Cl)cc6Cl)O5)cn4)CC3)cc2)c1=O (some centres not stated) | 0.114 µg/mL (≈ 0.161 µM) | 380 nM | – |
| CCC(C)n1ncn(-c2ccc(N3CCN(c4ccc(OC[C@@H]5CO[C@@](Cn6cncn6)(c6ccc(Cl)cc6Cl)O5)cn4)CC3)c(F)c2)c1=O (some centres not stated) | 0.848 µg/mL (≈ 1.17 µM) | 173 nM | – |
| CCC(C)n1ncn(-c2ccc(N3CCN(c4ccc(OC[C@@H]5CO[C@@](Cn6cnnn6)(c6ccc(Cl)cc6Cl)O5)cn4)CC3)cc2)c1=O (some centres not stated) | 0.951 µg/mL (≈ 1.34 µM) | 77.1 nM | IC50 (Cytochrome P450 3A4): > 90000 nM; inhibition (HUVEC [5]): 70%; inhibition [2]: Active; Activity [6]: Dose-dependent effect; inhibition [7]: Dose-dependent effect; inhibition [8]: Active; Activity (HUVEC [3]): Active |
| CCC(C)n1ncn(-c2ccc(N3CCN(c4ccc(OC[C@@H]5CO[C@@](Cn6cncn6)(c6ccc(Cl)cc6Cl)O5)cc4)CC3)cn2)c1=O (some centres not stated) | 0.496 µg/mL (≈ 0.703 µM) | 188 nM | – |
| CCC(C)n1ncn(-c2ccc(N3CCN(c4ccc(OC[C@@H]5CO[C@@](Cn6ccnc6)(c6ccc(Cl)cc6Cl)O5)cn4)CC3)cc2)c1=O (some centres not stated) | 2.94 µg/mL (≈ 4.16 µM) | 69.1 nM | – |
| CCC(C)n1ncn(-c2ccc(N3CCN(c4ccc(OC[C@@H]5CO[C@@](Cn6ccnc6)(c6ccc(Cl)cc6Cl)O5)nc4)CC3)cc2)c1=O (some centres not stated) | 6.48 µg/mL (≈ 9.19 µM) | 468 nM | – |
| CCC(C)n1ncn(-c2ccc(N3CCN(c4ccc(OC[C@@H]5CO[C@@](Cn6cnnn6)(c6ccc(Cl)cc6Cl)O5)cc4)CC3)cc2)c1=O (some centres not stated) | 0.321 µg/mL (≈ 0.455 µM) | – | inhibition [2]: Active |
| CCC(C)n1ncn(-c2ccc(N3CCN(c4ccc(OC[C@@H]5CO[C@@](Cn6cncn6)(c6ccc(Cl)cc6Cl)O5)nc4)CC3)cc2)c1=O (some centres not stated) | 0.116 µg/mL (≈ 0.164 µM) | 687 nM | – |
| CCC(C)n1ncn(-c2ccc(N3CCN(c4ccc(OC[C@@H]5CO[C@@](Cn6ccnc6)(c6ccc(Cl)cc6Cl)O5)cc4)CC3)c(F)c2)c1=O (some centres not stated) | 17.2 µg/mL (≈ 23.7 µM) | 70.1 nM | – |
| CCC(C)n1ncn(-c2ccc(N3CCN(c4ccc(OC[C@@H]5CO[C@@](Cn6cnnn6)(c6ccc(Cl)cc6Cl)O5)cn4)CC3)c(F)c2)c1=O (some centres not stated) | 0.708 µg/mL (≈ 0.975 µM) | 108 nM | inhibition [2]: Active |

Now from value to compound, other results behind:

| solubility thermodynamic [1] | SMILES | IC50 [4] | also measured |
| --- | --- | --- | --- |
| 41.3 µg/mL (≈ 58.6 µM) | CCC(C)n1ncn(-c2ccc(N3CCN(c4ccc(OC[C@@H]5CO[C@@](Cn6ccnc6)(c6ccc(Cl)cc6Cl)O5)cc4)CC3)cn2)c1=O (some centres not stated) | 636 nM | – |
| 0.255 µg/mL (≈ 0.352 µM) | CCC(C)n1ncn(-c2ccc(N3CCN(c4ccc(OC[C@@H]5CO[C@@](Cn6cncn6)(c6ccc(Cl)cc6Cl)O5)nc4)CC3)c(F)c2)c1=O (some centres not stated) | 446 nM | – |
| 7.99 µg/mL (≈ 11.3 µM) | CCC(C)n1ncn(-c2ccc(N3CCN(c4ccc(OC[C@@H]5CO[C@@](Cn6ccnc6)(c6ccc(Cl)cc6Cl)O5)cc4)CC3)nc2)c1=O (some centres not stated) | 98.5 nM | – |
| 0.0528 µg/mL (≈ 0.0729 µM) | CCC(C)n1ncn(-c2ccc(N3CCN(c4ccc(OC[C@@H]5CO[C@@](Cn6cnnn6)(c6ccc(Cl)cc6Cl)O5)cc4)CC3)c(F)c2)c1=O (some centres not stated) | 153 nM | IC50 (Cytochrome P450 3A4): > 90000 nM; inhibition [2]: Active |
| 125 µg/mL (≈ 173 µM) | CCC(C)n1ncn(-c2ccc(N3CCN(c4ccc(OC[C@@H]5CO[C@@](Cn6ccnc6)(c6ccc(Cl)cc6Cl)O5)cn4)CC3)c(F)c2)c1=O (some centres not stated) | 68 nM | – |
| 0.0539 µg/mL (≈ 0.0763 µM) | CCC(C)n1ncn(-c2ccc(N3CCN(c4ccc(OC[C@@H]5CO[C@@](Cn6cncn6)(c6ccc(Cl)cc6Cl)O5)cc4)CC3)nc2)c1=O (some centres not stated) | 222 nM | – |
